# Compound activity: PubChem, Johns Hopkins Ion Channel Center
# MrgX1 agonist: agonists of human MrgX1 receptor | Q96LB2 | MrgX1-HEK293 cells, Fluo-4 calcium fluorescence, agonist mode; active compounds read high | B-score at 10 µM | 0.44% of 310,000 active | AID 588627;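 active = calcium response B-score plate-corrected fluorescence ratio at least 3 library SD, with starting fluorescence B-score inside 5 SD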
# Target sequence (Q96LB2 whole entry, looked up): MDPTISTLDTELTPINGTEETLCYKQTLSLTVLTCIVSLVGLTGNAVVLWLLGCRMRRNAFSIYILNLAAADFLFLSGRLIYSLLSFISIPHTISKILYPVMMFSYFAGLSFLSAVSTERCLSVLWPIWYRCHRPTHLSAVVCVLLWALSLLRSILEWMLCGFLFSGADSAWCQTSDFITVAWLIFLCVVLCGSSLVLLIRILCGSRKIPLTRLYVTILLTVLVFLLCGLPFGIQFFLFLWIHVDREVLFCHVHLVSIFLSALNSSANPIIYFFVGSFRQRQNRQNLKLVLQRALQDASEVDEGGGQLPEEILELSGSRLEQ
#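 Assay system: MrgX1-expressing HEK293 cells / Amount: fifteen thousand cells per well / Doses: test compound in the initial addition of three / Timing: cells plated overnight, dye loaded 0.5 h 37 °C, 0.5 h room temperature / Technique: kinetic calcium dye fluorescence, Fluo-4 NW / Control set: positive and negative controls per plate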
# RGS4 inh: human RGS4 inhibition. P49798. HEK293 M3R/RGS4 inducible, Fluo-4 calcium flux; active compounds read high; triggered by carbachol at its EC20. B-score at 10 µM. 0.45% of 310,000 active. AID 463165;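 active = B-score, a plate-corrected calcium signal, over three deviations above library mean, with baseline fluorescence within five deviations of library mean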;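 also: RGS4 expression induced by doxycycline in cells with stable M3 receptor; B-score is computed from the integrated fluorescence ratio over baseline after carbachol; higher B-score means a larger calcium signal and so more RGS4 inhibition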
# MrgX1 antag: human MrgX1 receptor antagonism, primary screen. MRGX1-HEK293 calcium flux, Fluo-4, BAM8-22 antagonism; active compounds read low. B-score at 10 µM. 1.3% of 310,000 active. AID 588676;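 active = calcium-response B-score plate-corrected more than 3 library SD below zero, starting fluorescence within 5 deviations, no agonist response on first addition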;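 also: peak minus trough fluorescence over baseline after final BAM8-22 challenge near maximal dose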
# RGS4 pot: RGS4 potentiation or activation | 0.92% of 310,000 active | HEK293 M3R/inducible RGS4, carbachol calcium flux Fluo4; active compounds read low | B-score at 10 µM | AID 463111;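 active = B-score of the integrated calcium signal more than 4 SD below the library mean, with starting fluorescence not abnormally high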;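 also: negative B-score means reduced calcium response which marks RGS4 activation or potentiation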
#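 Also added: carbachol at ECmax as muscarinic agonist stimulus; Assay system: HEK293 cells with stable M3R and inducible RGS4; Timing: overnight RGS4 induction, 30 min dye load 37 °C, 20 min compound RT; Measured by: Fluo4-AM (2 µM) calcium-flux fluorescence, kinetic read.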
# MrgX1 PAM: human MrgX1 positive allosteric modulation, primary screen; MrgX1-HEK293, Fluo-4 calcium flux, FDSS; active compounds read high; B-score at 10 µM; Q96LB2; 0.63% of 310,000 active;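 active = plate-corrected calcium response at least 3 library SD above typical, normal starting fluorescence, not activating the receptor alone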;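 also: compound read alongside a low EC10 to EC30 dose of BAM8-22 agonist; peak minus trough fluorescence over baseline measured at the second addition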
# MrgX1 ag confirm: reconfirmed activator of human MrgX1 receptor signaling. activation, % at 10 µM. 78% of 600 active. shares compounds with MrgX1 agonist. MrgX1-HEK293, Fluo-4 calcium fluorescence, FDSS;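 active = calcium signal rise, corrected for plate position, at least 3 library SD high, with starting brightness within 5 such deviations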
# HEK293 Ca flux: counter-screen for MrgX1 antagonists: effect in parental HEK293 cells | shares compounds with MrgX1 antag | Fluo-4 calcium fluorescence, FDSS | fluorescence ratio F(max-min)/F0 at 10 µM | 2% of 4,000 active | AID 624111;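 active = duplicate-averaged calcium fluorescence ratio at least three times the standard deviation of buffer wells, a nonspecific response in parental cells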
# HEK293 Ca counter: activity in parental HEK293 cells without MrgX1 | parental HEK293 calcium flux, Fluo-4 fluorescence ratio; active compounds read high | shares compounds with MrgX1 antag | 0.4% of 4,000 active | fluorescence ratio F(max-min)/F0 at 10 µM;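 active = calcium fluorescence ratio, averaged over duplicates, at least 3 SD of the buffer-well ratio, meaning a nonspecific response in receptor-free cells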;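 also: untransfected parental HEK293 lacking MrgX1 used as counterscreen for MrgX1 allosteric activators; fluorescence change taken during the second addition on a kinetic imager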
# HEK293 Ca cntr2: activity in parental HEK293 cells lacking MrgX1 receptor. shares compounds with MrgX1 antag. Fluo-4 calcium fluorescence (FDSS); active compounds read high. fluorescence ratio F(max-min)/F0 at 10 µM. 8.7% of 4,000 active;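 active = calcium fluorescence ratio at least three times the spread of buffer wells, meaning a non-specific response in parental cells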
# * marks the source's active call; other numbers are inactive results; i = inactive; . = not tested or not shown. Compounds with a hit are over-represented: about 3.5% of the library has one in this group of screens.
SMILES,MrgX1 agonist,RGS4 inh,MrgX1 antag,RGS4 pot,MrgX1 PAM,MrgX1 ag confirm,HEK293 Ca flux,HEK293 Ca counter,HEK293 Ca cntr2
N#Cc1cn(Cc2ccccc2)c2ccccc12,30*,i,i,i,i,161%*,i,i,i
CCCCN1C(=O)C(NC(C)=O)c2cc(Br)ccc21 (configuration not stated),i,i,i,i,i,.,.,.,.
COc1cc(/C=C2\NC(=S)N(C)C2=O)ccc1O,i,i,i,i,i,.,.,.,.
Nc1nc2ccc([N+](=O)[O-])cc2[nH]1,i,i,i,i,i,.,.,.,.
COc1cccc(CN2CC(C(=O)NCCN3CCOCC3)CCC2=O)c1 (configuration not stated),i,i,i,i,i,.,.,.,.
CCOc1ccc(N/C(N)=N/c2nc(C)cc(C)n2)cc1,142*,i,i,i,i,434%*,i,i,94*
CCc1ccc(CNc2ccc3c(c2)ncn3CC)cc1,30*,i,i,i,i,166%*,i,i,i
CCOc1ccccc1NC(=O)CSc1ccc(-c2sc(C)nc2C)nn1,37*,i,i,i,i,170%*,i,i,i
COc1ccccc1Nc1nc(N)nc(CN2CCN(c3ccccc3)CC2)n1,i,i,i,i,i,.,.,.,.
Cc1ccc(/C=C/C(=O)c2ccccc2)cc1,i,i,i,i,i,.,.,.,.
Cc1cc(C)nc(/N=C(\N)Nc2ccc(SC(F)F)cc2)n1,57*,i,i,i,i,444%*,i,i,98*
Cn1c(=O)c(C(=O)CN2CCN(S(=O)(=O)c3ccccc3)CC2)c(N)n(Cc2ccccc2)c1=O,38*,i,i,i,i,171%*,i,i,46*
O=C(NC1C2CCCC1CN(C1CC1)C2)c1ccc(Cl)cc1 (configuration not stated),i,i,i,i,i,.,.,.,.
CC1CC(C)CN(S(=O)(=O)c2ccc3c(c2)NC(=O)C(C)C(=O)N3)C1 (configuration not stated),i,i,i,i,i,.,.,.,.
CCCCC(=O)NC(=S)Nc1ccccc1N1CCCCC1,i,i,i,i,i,.,.,.,.
C=CCNc1ncnc2c1[nH]c1ccc(Cl)cc12,65*,i,i,i,i,353%*,i,i,59*
Nc1nc2ccccc2n1Cc1ccc(Cl)c(Cl)c1,36*,i,i,i,i,164%*,i,i,i
CC1(C)CC(=O)C(C(C2=C(O)CC(C)(C)CC2=O)c2ccc(Cl)c([N+](=O)[O-])c2)C(=O)C1 (configuration not stated),91*,i,i,i,i,i,i,i,i
CCOC(=O)C1=NN(C(=O)c2ccco2)C2(CC2)C1,i,i,i,i,i,.,.,.,.
CCN1C(=O)/C(=C/c2ccc(N3CCCC3)cc2)NC1=S,70*,i,i,i,i,i,0.02*,i,251*
Cc1ccc(N2C=Nc3ccc(C)c4nc(C)cc2c34)cc1,28*,i,i,i,i,98%*,i,i,i
O=C1CC(N2CCN(c3ccccc3)CC2)C(=O)N1c1cccc(Br)c1 (configuration not stated),i,i,i,i,i,.,.,.,.
Cc1ccc(-c2cc3ccccc3nc2N)cc1,43*,i,i,i,i,220%*,i,i,i
CCOc1ccc(N=C2NC(=O)S/C2=C\c2ccc(N(C)C)cc2)cc1,27*,i,i,i,i,261%*,0.25*,i,59*
